Data on three compounds can be found in ChEMBL document CHEMBL2434946, “Synthesis of lipoic acid-peptide conjugates and their effect on collagen and melanogenesis” (Eur J Med Chem, 2013).

The source made the active and inactive calls. The calls are words filed in the database; no cut-off is given here. Peptide text beside a SMILES is read from it.

Data set [1] deals with HDF. Kind of data set: Induction of HDF proliferation at 0.1 mM after 48 hrs by MTT assay relative to control. The data set is classed as functional. The settings on record: Homo sapiens. For orientation: Formazan colour is commonly taken as a measure of viable cells.
Data set [2] is described as follows: Cytotoxicity against HDF at 0.5 to 5 mM after 48 hrs by MTT assay. To be noted: human, 5000 µM. An outline of the steps:
(§1)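 Human dermal fibroblasts grown in DMEM with 10% FBS and 1% penicillin-streptomycin at 37 °C under 5% CO2. Treated 48 h at 0.5, 2.5 and 5 mM. MTT ([…]) added for 3 h at 37 °C, then absorbance read at 570 nm. Result expressed as percent viable cells versus untreated control; triplicate, mean ± SD.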

Data set [3] has as its target T1, Tyrosinase (Agaricus bisporus) (UniProt O42713).
T1 sequence (whole entry): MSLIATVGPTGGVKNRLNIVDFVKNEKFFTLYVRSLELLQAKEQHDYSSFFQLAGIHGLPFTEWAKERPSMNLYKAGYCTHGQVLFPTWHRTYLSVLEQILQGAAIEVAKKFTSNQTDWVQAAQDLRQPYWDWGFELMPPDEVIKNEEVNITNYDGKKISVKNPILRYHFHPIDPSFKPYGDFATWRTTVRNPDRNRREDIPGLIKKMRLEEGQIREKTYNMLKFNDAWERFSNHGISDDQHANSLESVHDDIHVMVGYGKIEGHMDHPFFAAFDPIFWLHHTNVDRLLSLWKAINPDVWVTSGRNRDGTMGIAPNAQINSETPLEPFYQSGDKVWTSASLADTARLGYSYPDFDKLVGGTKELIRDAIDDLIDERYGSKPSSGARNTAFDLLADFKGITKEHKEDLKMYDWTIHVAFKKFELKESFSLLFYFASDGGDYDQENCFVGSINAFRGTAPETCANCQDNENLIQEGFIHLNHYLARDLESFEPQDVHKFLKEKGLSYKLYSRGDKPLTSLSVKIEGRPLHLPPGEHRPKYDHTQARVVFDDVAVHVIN
Description: Inhibition of mushroom tyrosinase using L-DOPA as substrate at 2.5 mM preincubated for 10 to 15 mins prior to substrate addition by spectrophotometry. An outline of the steps:
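Mushroom tyrosinase (625 U/mL solution) pre-incubated with sample in phosphate-buffered saline for 10–15 min at 25 °C. Reaction started with 0.03% L-DOPA, and dopachrome formation read at 475 nm. Result given as percent inhibition; triplicate, mean ± SD.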

Data set [4] can be described thus: Cytotoxicity against mouse B16F10 cells assessed as cell viability after 48 hrs by MTT assay. The data set is classed as cell-based, B16-F10. To be noted: read-out: MNCC. In short, it runs like this:
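B16F10 mouse melanoma cells grown in DMEM with 10% FBS, 1% penicillin-streptomycin and […] at 37 °C under 5% CO2. Exposed to samples 48 h at 37 °C, then MTT added for 3 h with A570 read-out. Reported value is the highest tested dose that caused no loss of viability.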

Data set [5] has as its system HDF. Description: Induction of collagen synthesis in HDF at 0.5 mM after 24 hrs by EIA. To be noted: Homo sapiens. The data set is classed as functional. In short, it runs like this: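 HDFs seeded at 5 × 10^4 cells and grown 24 h in DMEM with 10% FBS. Medium then switched to serum-free medium containing sample (0.5 mM) for 24 h. Type I procollagen in the supernatant measured by enzyme immunoassay kit; triplicate, mean ± SD.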

The nature of data set [6]: Inhibition of UV light-induced MMP-1 protein expression in HDF at 0.5 mM after 72 hrs UV light irradiation by ELISA. The data set is classed as functional. The settings on record: Homo sapiens. In short, it runs like this: (§2)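 HDFs washed twice with PBS, then exposed to UVA at 6.3 J/cm2. MMP-1 protein in culture medium measured by ELISA 72 h after irradiation: anti-MMP-1 monoclonal 60 min at 37 °C, alkaline phosphatase-conjugated anti-mouse IgG 30 min, OD405. IC50 taken as the dose that lowers UV-induced MMP-1 by 50%; triplicate, mean ± SD.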
Background: ELISA stands for enzyme-linked immunosorbent assay.

Data set [7] in a line: Inhibition of UV light-induced MMP-1 protein expression in HDF after 72 hrs UV light irradiation by ELISA. To be noted: for inhibition: Homo sapiens. The data set is classed as functional, Homo sapiens. In short, it runs like this: as §2
Data set [8] deals with T2, Tyrosinase (Mus musculus) (UniProt P11344).
T2 sequence (whole entry): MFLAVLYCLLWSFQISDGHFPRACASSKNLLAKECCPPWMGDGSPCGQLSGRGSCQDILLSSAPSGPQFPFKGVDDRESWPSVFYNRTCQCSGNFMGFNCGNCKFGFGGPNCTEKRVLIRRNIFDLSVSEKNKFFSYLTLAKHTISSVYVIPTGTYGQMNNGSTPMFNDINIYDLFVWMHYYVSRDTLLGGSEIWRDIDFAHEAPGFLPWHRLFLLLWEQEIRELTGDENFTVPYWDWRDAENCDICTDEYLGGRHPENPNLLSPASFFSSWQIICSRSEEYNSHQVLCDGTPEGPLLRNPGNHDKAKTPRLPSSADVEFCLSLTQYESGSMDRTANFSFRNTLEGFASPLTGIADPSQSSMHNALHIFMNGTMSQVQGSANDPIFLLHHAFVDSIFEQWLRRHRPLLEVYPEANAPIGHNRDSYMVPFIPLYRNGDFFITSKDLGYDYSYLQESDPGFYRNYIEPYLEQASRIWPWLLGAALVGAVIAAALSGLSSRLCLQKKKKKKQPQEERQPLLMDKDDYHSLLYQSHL
Kind of data set: Inhibition of tyrosinase in mouse B16F10 cells assessed as inhibition of melanin synthesis at 0.25 mM after 72 hrs by spectrophotometry relative to control. The data set is classed as cell-based. The settings on record: B16-F10. An outline of the steps:
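B16F10 cells grown with α-MSH were treated with samples for 72 h, then counted, washed and pelleted. Pellets solubilized in 1 N NaOH plus phosphate buffer pH 6.8 containing 1% Triton X-100 and 2 mM PMSF. Melanin read at 405 nm against a synthetic melanin standard curve and expressed as percent of control; triplicate, mean ± SD.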

Data set [9] is described as follows: Induction of HDF proliferation at 0.5 mM after 48 hrs by MTT assay relative to control. The data set is classed as functional, Homo sapiens. In short, it runs like this: as §1
Data set [10] can be described thus: Solubility of the compound in water. The data set is classed as physicochemical.
The nature of data set [11]: Induction of HDF proliferation at 5 mM after 48 hrs by MTT assay relative to control. The data set is classed as functional, Homo sapiens. An outline of the steps: as §1

Consider `O=C(O)CCCCC1CCSS1` (stereo not drawn) [LIPOIC ACID, ALPHA], for which the result with HDF [1] was inactive. In addition, the Activity entry in data set [2] is given as “Toxic”. Also, in data set [3], the inhibition entry was “Active”. Further, the MNTC at 48 h in data set [4] came to 0.1 mM.
In the case of `C[C@@H](O)[C@H](NC(=O)[C@H](CCCCN)NC(=O)CCCC[C@@H]1CCSS1)C(=O)N[C@H](C(=O)N[C@@H](CCCCN)C(=O)N[C@@H](CO)C(=O)O)[C@@H](C)O` (HELM PEPTIDE1{[O=C(CCCC[C@@H]1CCSS1)[*:2]].K.T.T.K.S}$$$$V2.0), the result in the data set on HDF [5] was Active. Moreover, the inhibition in data set [6] was 49.5%; in data set [7], “Dose-dependent effect”; in [8], 46.1%; in data set [3] it was 60.2%. The compound further returned a half-maximal inhibitory concentration (IC50) in [7] of 500 µM. In data set [9], this compound returned an Activity of 24.5%. For the same compound, the solubility in data set [10] is more than 100 mg/mL. In addition, the MNTC at 48 h in data set [4] was determined as 1 mM.
For the compound H-KTTKS-OH, the result in the data set on HDF [5] was Active. The results for the inhibition entry in data set [7] and in data set [8] were “Dose-dependent effect” and 7.5%, respectively. The same compound registered an Activity in [11] of 13.4%. Further, the inhibition result in [3] is “Active”. Also, in [4], the MNTC at 48 h came out at 5 mM.

As usually defined, the inhibition is the share of the control response that was lost under treatment. As usually defined, the IC50 is the concentration at which inhibition is half-maximal. A higher IC50 goes with a need for much substance. As a reminder, the solubility is the concentration that dissolves in the medium under given conditions. A low value points to little dissolved substance.
